# Measurements of several laboratories.
# Protocols differ between the studies behind these lines.
# SMARCA2 bromodomain: SWI/SNF-related matrix-associated actin-dependent regulator of chromatin subfamily A member 2, bromodomain (SMARCA2, Homo sapiens, UniProt P51531)
# MTOR: Serine/threonine-protein kinase mTOR (MTOR, Homo sapiens, UniProt P42345)
# TYK2 JH2: Non-receptor tyrosine-protein kinase TYK2, JH2 (TYK2, Homo sapiens, UniProt P29597)
# HSP90B1: Endoplasmin (HSP90B1, Canis lupus familiaris, UniProt P41148)
Structure (SMILES),target,observed,technique,setting,Kd
Cc1ncsc1-c1ccc(CNC(=O)[C@@H]2C[C@@H](O)CN2C(=O)[C@@H](NC(=O)C2(F)CC2)C(C)(C)C)c(OCCOCCOCCN2CCN(c3cc(-c4ccccc4O)nnc3N)CC2)c1,SMARCA2 bromodomain,binding,SPR,,4.5 µM
NCCS(=O)(=O)O,"Cyclin-dependent kinase 6 (CDK6, Homo sapiens, UniProt Q00534)",binding,,,0.143 µM
CCC(=O)N1CCC(C(=O)NCC(=O)N2CCN(c3nc(-c4cnc(N)nc4C(F)F)nc(N4CCOCC4)n3)CC2)CC1,MTOR,binding,competition with immobilised ligand,,0.033 µM
COc1cc2c(Nc3ccc(NC(=O)c4ccccc4)cc3)ncnc2cc1OCCCN1CCOCC1,"Epidermal growth factor receptor (EGFR, Homo sapiens, UniProt P00533)",binding,,,> 10 µM
Cc1cc2nc3c(=O)[nH]c(=O)nc-3n(C[C@H](O)[C@H](O)[C@H](O)COP(=O)(O)OP(=O)(O)OC[C@H]3O[C@@H](n4cnc5c(N)ncnc54)[C@H](O)[C@@H]3O)c2cc1C,"DAZ-associated protein 1 (Homo sapiens, UniProt Q96EP5)",binding,,lysate,0.007 µM
C=CC(=O)N1CCC(C(=O)N(C)CC(=O)N2CCN(c3nc(-c4cnc(N)nc4C(F)F)nc(N4CCOCC4)n3)CC2)CC1,MTOR,binding,competition with immobilised ligand,,0.026 µM
c1cncc(-c2cccc(Nc3nccc(NC4CCCCC4)n3)c2)c1,TYK2 JH2,binding,competition with immobilised ligand,,0.74 µM
O=P(O)(O)O[C@H]1[C@H](O)[C@@H](OP(=O)(O)O)[C@H](OP(=O)(O)O)[C@@H](OP(=O)(O)O)[C@H]1O,"PREX1 (Homo sapiens, UniProt Q8TCU6)",binding,ITC,,0.44 µM
COCCOCCc1c(C)c2cc(OC)c(O)c(C=O)c2oc1=O,"Serine/threonine-protein kinase/endoribonuclease IRE1 (Mus musculus, UniProt Q9EQY0, N772Y)",binding,,,0.84 µM
COC(=O)c1c(O)cc(O)c(Cl)c1CCC(=O)Nc1ccccc1Cl,HSP90B1,ligand displacement,FP,,1.85 µM
CC1(C)[C@@H]2CC[C@@]1(C)C(=O)C2,"Camphor 5-monooxygenase (camC, Pseudomonas putida, UniProt P00183)",binding,ITC,,1.2 µM
COC(=O)c1c(O)cc(O)c(Cl)c1CCC(=O)Nc1nccs1,HSP90B1,ligand displacement,FP,,1.08 µM
CC(=O)N[C@H]1[C@H](O[C@H]2[C@H](O)[C@@H](NC(C)=O)C(O)O[C@@H]2CO)O[C@H](CO)[C@@H](O[C@@H]2O[C@H](CO)[C@@H](O)[C@H](O)[C@H]2NC(C)=O)[C@@H]1O (some centres unmarked),"Chitotriosidase-1 (Homo sapiens, UniProt Q13231)",binding,,,3100 µM
CC(C)Nc1ccnc(Nc2cccc(-c3cccnc3)c2)n1,TYK2 JH2,binding,competition with immobilised ligand,,0.21 µM
O=C1OC2(c3ccc(O)cc3Oc3cc(O)ccc32)c2ccccc21,"Lysozyme C (LYZ, Gallus gallus, UniProt P00698)",binding,fluorescence,,3.8 µM
COC(=O)c1c(O)cc(O)c(Cl)c1CCC(=O)Nc1ccccn1,HSP90B1,ligand displacement,FP,,0.82 µM
Cc1ncsc1-c1ccc(CNC(=O)[C@@H]2C[C@H](O)CN2C(=O)[C@@H](NC(=O)C2(F)CC2)C(C)(C)C)c(OCCOc2ccc(CN3CCN(c4cc(-c5ccccc5O)nnc4N)CC3)cc2)c1,SMARCA2 bromodomain,binding,SPR,,1.1 µM
